Screening results from PubChem.
TAAR1 agonist: human TAAR1 agonists, primary screen, Fluo-8 calcium fluorescence, CHO RD-HGA16 cells | Trace amine-associated receptor 1 (Homo sapiens), Q96RJ0 | vehicle wells 0%, saturating PEA agonist 100% | activation, % at 3 µM | hit rate 0.99% among 360,000 | AID 624467, 2012;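 active = activation above the mean activation of all test compounds in the run plus 3 SD, cut at about 38% in these data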
Target sequence (Q96RJ0 whole entry, looked up): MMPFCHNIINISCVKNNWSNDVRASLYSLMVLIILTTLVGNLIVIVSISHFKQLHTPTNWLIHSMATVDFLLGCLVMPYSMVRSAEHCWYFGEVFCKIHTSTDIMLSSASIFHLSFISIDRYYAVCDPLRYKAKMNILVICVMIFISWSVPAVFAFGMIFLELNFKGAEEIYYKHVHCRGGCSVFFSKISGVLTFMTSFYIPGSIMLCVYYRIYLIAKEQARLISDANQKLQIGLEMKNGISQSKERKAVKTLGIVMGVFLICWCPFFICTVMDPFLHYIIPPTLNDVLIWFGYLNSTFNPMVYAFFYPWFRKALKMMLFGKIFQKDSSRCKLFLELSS
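Test system: RD-HGA16 (CHO) cells co-expressing Gα16 and hTAAR1 | Doses: Single dose, 3 µM | Schedule: 17-24 h seeding, 75 min 37 °C dye, 30 min RT | Evaluation: % activation from peak over basal fluorescence ratio, DMSO-to-PEA scaled | Technique: Kinetic Fluo-8 calcium fluorescence | Benchmarks: Low control DMSO, high control PEA (EC100)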
V1R ag counter: agonists of human V1a receptor, primary screen, counter-screen for OXTR agonist project, fluorescence, CHO-V1R cells | Fluo-8 calcium fluorescence, agonist mode; 0% DMSO, 100% 3 nM vasopressin | hit rate 0.25% among 320,000 | activation, % at 3 µM | Vasopressin V1a receptor (Homo sapiens), P37288;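 active = activation above the mean activation of all tested compounds plus 3 SD, per screening run, cut at about 20% in these data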;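 note: signal is peak over basal fluorescence ratio across a 100 second FLIPR read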
OXTR potentiator: human OXTR potentiators, primary screen, fluorescence, CHO-OTR cells, Fluo-8 calcium | hit rate 0.061% among 320,000 | Fluo-8 calcium fluorescence, potentiator mode; 0% = oxytocin EC15, 100% = EC100 | AID 2445, 2010 | activation, % at 3 µM | Oxytocin receptor (Homo sapiens), P30559;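 active = activation above that plate's cutoff, the mean activation of tested compounds plus 3 SD, cut at about 6.6% in these data, passing the limit was not always enough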
Target sequence (P30559 whole entry, looked up): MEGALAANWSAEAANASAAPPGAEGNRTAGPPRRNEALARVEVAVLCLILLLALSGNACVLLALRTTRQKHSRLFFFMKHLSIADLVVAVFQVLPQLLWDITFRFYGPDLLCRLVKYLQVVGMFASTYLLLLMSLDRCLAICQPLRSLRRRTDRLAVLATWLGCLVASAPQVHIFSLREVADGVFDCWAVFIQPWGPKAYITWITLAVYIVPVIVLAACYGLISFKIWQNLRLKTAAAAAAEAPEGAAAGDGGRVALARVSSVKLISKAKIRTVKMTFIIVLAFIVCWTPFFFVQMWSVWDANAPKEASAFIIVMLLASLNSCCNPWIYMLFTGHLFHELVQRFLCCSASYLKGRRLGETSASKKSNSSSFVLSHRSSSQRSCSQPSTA
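Assay system: CHO cell line stably expressing human OTR | Also added: Oxytocin at about EC15, sub-maximal agonist stimulus | Times: Compound 6 min at room temperature before oxytocin, 100 s read | Measured by: Fluo-8 intracellular calcium fluorescence, ex 470-495, em 515-575 nm | Controls: EC15 oxytocin alone as 0%, 75 nM oxytocin as 100%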
OXTR agonist: human OXTR agonists, primary screen, fluorescence, CHO-OTR cells, Fluo-8 calcium. Fluo-8 calcium fluorescence; normalized: DMSO 0%, oxytocin 100%. hit rate 0.32% among 320,000. activation, % at 3 µM. Oxytocin receptor (Homo sapiens), P30559. AID 2435, 2010;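 active = activation above the mean of all tested compounds plus 3 SD, cutoff set per screening run, cut at about 20% in these data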;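 note: peak over basal fluorescence ratio from a 100 s FLIPR kinetic read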
TAAR1 antag: human TAAR1 antagonists, primary screen, Fluo-8 calcium fluorescence, CHO RD-HGA16 cells | inhibition, % at 3 µM | Trace amine-associated receptor 1 (Homo sapiens), Q96RJ0 | antagonist | hit rate 1.5% among 360,000;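 active = inhibition above a per-plate cutoff, the mean inhibition of test compounds on that plate plus 3 SD, cut at about 49% in these data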
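Test system – hTAAR1-expressing CHO RD-HGA16 cells, Gα16-coupled · Reagent – β-PEA at EC80 concentration, post-compound challenge · Compound dosing – 3 µM, single point · Timing – 140 s kinetic read after compound, 140 s after agonist · Detection – Fluo-8 intracellular calcium dye fluorescence, real-time kinetic reads · Control set – DMSO and EC80 PEA controls · Repeats – n of 1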
Hits are given with their value; i = inactive; nt = no result shown. This is a sample that favours compounds with a hit; in the whole collection about 2.3% have one here.

SMILES | TAAR1 agonist | V1R ag counter | OXTR potentiator | OXTR agonist | TAAR1 antag
C[C@@]12C(=O)N(c3ccccc3)C(=O)N1[C@@H]1c3ccccc3OC[C@@H]1[C@H]2c1ccccc1 | i | i | i | i | 55
COc1ccc2ccccc2c1/C=N/NC(=O)c1nnn(-c2nonc2N)c1C(C)C | i | i | i | i | 55
O=C(Nc1c(F)c(F)c(F)c(F)c1F)OC[C@@H]1CSCCS(=O)(=O)N1 | i | nt | nt | nt | i
Cn1c(=O)cc(Nc2ccccc2)[nH]c1=O | i | i | i | i | i
O=C(NCCc1ccccc1)/C(=C\c1cccc([N+](=O)[O-])c1)NC(=O)c1ccco1 | i | i | i | i | i
C[N+](C)(CCOc1ccccc1)Cc1ccccc1 | i | nt | nt | nt | i
C=CC[C@H](CC(=O)N(CCO)Cc1ccccc1)C(=O)N[C@@H](COC(=O)[C@@H](CC=C)Cc1ccc(F)cc1)Cc1c[nH]c2ccccc12 | i | i | i | i | 60
CNC(=O)c1ccc(NC(=O)c2ccc3c(=O)n4c(nc3c2)CCC4)cc1 | i | i | i | i | 52.5
COc1cc(C(C(=O)NC(C)(C)C)N(C(=O)CNC(=O)c2cccs2)c2cccnc2)cc(OC)c1OC (stereo not drawn) | i | i | i | i | i
Cc1cccc(-n2c(SCc3ccc(C#N)cc3)nnc2-c2c[nH]c3ccccc23)c1 | i | i | i | i | i
O=C(O)C1CCCCC1C(=O)NCCc1ccncc1 (stereo not drawn) | i | i | i | i | i
COc1ccc(C(=O)Nc2cccc(-c3csc(C)n3)c2)cc1S(=O)(=O)N1CCCC1 | i | i | i | i | 52.3
CSc1ncccc1C(=O)OCC(=O)NC1CCCCC1 | i | i | i | i | i
COC(=O)[C@]12CCCCC=C1N(Cc1ccc3c(c1)OCO3)C(=O)[C@H](CC(=O)N1CCCCC1)C2 | i | nt | nt | nt | 52
O=c1[nH]c2ccc(NC(=S)NCCc3ccccc3)cc2[nH]1 | 41 | i | i | i | i
CCOc1cccc2sc(N(CCCN(C)C)C(=O)c3ccc(S(=O)(=O)N(CC)Cc4ccccc4)cc3)nc12 | i | i | i | i | 55
OCCNCC(O)Cn1c2ccccc2c2ccccc21 (stereo not drawn) | i | i | i | i | i
COc1ccc(OC)c(N(CC(=O)NCCSCc2ccco2)S(=O)(=O)c2ccc(OC)c(OC)c2)c1 | i | i | i | i | 79
CCCC(=O)OC[C@H]1CN(C2CCCC2)S(=O)(=O)c2c(Oc3ccccc3)cccc2O1 | i | nt | nt | nt | i
COC(=O)[C@@]12C[C@@H](CC(=O)NCc3cccc4ccccc34)C(=O)N(CCc3ccc(OC)c(OC)c3)C1=CCC(C)(C)C2 | i | nt | nt | nt | i
CC(C)Cn1cnc2c(c(-c3ccccc3)c(-c3ccccc3)n2Cc2ccco2)c1=N | 41.9 | i | i | i | i
COc1ccc(-c2cc(C(=O)NCCc3ccc(S(N)(=O)=O)cc3)c3ccccc3n2)cc1 | i | i | i | i | 53.7
CN(C)c1cccc2c(S(=O)(=O)NCC3CCN(C(=O)C(=O)c4cc5ccccc5o4)CC3)cccc12 | i | nt | nt | nt | i
O=C(CCC(=O)N1CCOCC1)NCCc1ccccc1 | 38.9 | i | i | i | 62.6
CC(C)(C)n1nc(C2CC2)cc1NC(=O)Nc1ccccc1 | i | nt | nt | nt | i
SMILES | TAAR1 agonist | V1R ag counter | OXTR potentiator | OXTR agonist | TAAR1 antag
Cc1ccc(C(=O)OCC(=O)N2CCC(C)CC2)cc1S(=O)(=O)N1CCOCC1 | i | nt | nt | nt | i
CCCCNC(=O)CSc1nc2ccc(N3CCOCC3)cc2c(=O)n1CCc1ccccc1 | i | i | i | i | i
CCCCN(Cc1ccccc1)S(=O)(=O)c1ccc2[nH]c(=O)oc2c1 | i | i | i | i | 48.6
CCC1Nc2ncnc(N3CCc4ccccc4C3)c2N(Cc2ccc(Cl)cc2)C1=O (stereo not drawn) | 40 | i | i | i | i
Cc1ccc(S(=O)(=O)N2[C@H](CC(=O)c3ccccc3)OC[C@@H]2C(C)C)cc1 | i | nt | nt | nt | i
Cc1ccc(S(=O)(=O)NCCC(=O)NC(C)CCc2ccccc2)cc1 (stereo not drawn) | i | i | i | i | i
O=C(N/N=C/C(Br)=C\c1ccccc1)c1ccc2nc[nH]c2c1 | i | i | i | i | 54
CN(CCOc1ccccc1)C(=O)c1ccc(N2CCCC2)c([N+](=O)[O-])c1 | i | i | i | i | i
Cc1ccc(/C=N/NC(=O)c2nnn(-c3nonc3N)c2C(C)C)s1 | 47 | i | i | i | i
CC(C)c1ccc(OCC(O)CNC(C)c2ccccc2)cc1 (stereo not drawn) | 57 | i | i | i | i
COCCCNC(=O)[C@H]1O[C@@H](n2cnc3c(=O)[nH]c(N)nc32)[C@H](O)[C@@H]1O | i | nt | nt | nt | i
N#Cc1c(NCCCO)nc(NCc2ccccc2)c2c1CCN(Cc1ccccc1)C2 | i | i | i | i | 55.3
COc1ccc(OC)c(-c2csc(NC(=O)Cn3[nH]c(=O)c4ccccc4c3=O)n2)c1 | i | i | i | i | 54
O=C(Cc1ccccc1)NNC(=O)Nc1cccc(Cl)c1 | i | i | i | i | i
COC(=O)c1c(NS(=O)(=O)c2ccc3ccccc3c2)sc2c1CCCC2 | i | i | i | i | i
C=CCNC(=O)/C(C#N)=C/c1ccccc1OCc1ccc(C(=O)OC)cc1 | i | i | i | i | 49
COc1ccc(OC)c(-c2csc(NC(=O)CSc3ccc([N+](=O)[O-])cc3)n2)c1 | i | i | i | i | 49
Nc1ccn([C@@H]2O[C@H](CNC(=O)[C@@H](N)CSCc3ccccc3)[C@@H](O)[C@H]2O)c(=O)n1 | i | nt | nt | nt | i
COC(=O)c1ccccc1S(=O)(=O)N1CCC(C(=O)NCCC2=CCCCC2)CC1 | i | i | i | i | i
c1ccc(Cn2cc(CCOCc3ccccn3)c3ccccc32)cc1 | i | nt | nt | nt | i
CC(C)(C)c1ccc(C(=O)Nc2ccccc2Cl)cc1 | i | i | i | i | i
COCC(=O)Nc1ncc(S(=O)(=O)c2ccc([N+](=O)[O-])cc2)s1 | i | i | i | i | i
COc1cccc(-c2c(C(=O)N/N=C/c3ccc(C)o3)nnn2-c2nonc2N)c1 | 42 | i | i | i | i
Nc1[nH]c(C(=O)c2ccccc2)c(-c2ccc(Cl)c(F)c2)c1C(=O)c1c[nH]c2ccccc12 | i | nt | nt | nt | i
O=C1CC(O)C(Cc2ccccc2)N1 (stereo not drawn) | i | nt | nt | nt | i
